# Screening results (PubChem)
# The list is not random: actives were taken first. Their share in the collection is about 1.4%.
# GSK3beta inhib = blocks human GSK3beta kinase activity | activity score (negative = inhibition), % at 10 µM | GST-GSK3beta kinase, ADP-Glo luminescence, 60 min; active compounds read low | 0.038% of 300,000 active;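 active means more than half of replicate wells score below -50%, meaning over 50% inhibition versus plate controls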
#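 Test system: GST-fused GSK3beta enzyme, cell-free | Quantity: 1.6 ng GST-GSK3beta enzyme per well | Reagent: 25 µM ATP with peptide substrate | Schedule: 60 min enzyme reaction, room temperature | Signal: Luminescent ADP-Glo measurement of ADP formed | Read-out basis: Score relative to plate controls | Control set: DMSO and 20 µM GW8510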
# GSK3 alpha inh = inhibitors of human GSK-3 alpha kinase; P49840; ADP-Glo luminescence, 60 min; inhibition, % at 10 µM; 0.1% of 320,000 active;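 active means more than half of replicates show inhibition above 20%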;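 further: GST-tagged GSK-3 alpha with peptide substrate and 25 µM ATP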
# Target sequence (P49840 whole entry, looked up): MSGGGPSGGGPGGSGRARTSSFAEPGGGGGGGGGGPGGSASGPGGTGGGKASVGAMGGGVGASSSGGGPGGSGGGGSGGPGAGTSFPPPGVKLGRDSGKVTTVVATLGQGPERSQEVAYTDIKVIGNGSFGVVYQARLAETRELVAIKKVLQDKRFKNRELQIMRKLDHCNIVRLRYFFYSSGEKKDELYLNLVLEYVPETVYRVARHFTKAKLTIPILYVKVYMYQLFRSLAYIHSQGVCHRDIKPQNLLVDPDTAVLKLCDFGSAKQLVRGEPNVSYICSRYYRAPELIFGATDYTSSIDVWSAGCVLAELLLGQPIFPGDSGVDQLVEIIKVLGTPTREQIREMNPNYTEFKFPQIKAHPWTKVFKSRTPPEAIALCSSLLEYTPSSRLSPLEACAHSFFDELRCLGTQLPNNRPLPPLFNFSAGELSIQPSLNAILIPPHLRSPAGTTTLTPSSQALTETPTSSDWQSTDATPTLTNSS
# HIV Env fusion = inhibitors of HIV Env-mediated cell fusion | AID 651610 | HeLa-JRFL Env/CEM21 cell fusion, luciferase | inhibition, % at 12.3 µM | 1.1% of 360,000 active;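 active means mean replicate inhibition score of at least 50 and every replicate individually at or above 50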
# CDK5 p35 inh = blocks human CDK5/p35 kinase activity | AID 488839 | inhibition, % at 10 µM | 0.01% of 330,000 active | Recombinant CDK5/p35, ADP-Glo luminescence, 60 min;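 active means highest replicate inhibition of at least 50% and at least 75% of replicates reaching 50%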
# INS-1E GSIS act = primary screen for activators of insulin secretion dependent on glucose, INS-1E cells, GLuc reporter luminescence; INS-1E GLuc reporter insulin secretion, 2-3 h; activation, % at 16.6 µM; 0.61% of 370,000 active; AID 743287;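 active means lowest replicate activation of at least 40%, so every replicate reaches that level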
# STK33 inh = human STK33 kinase inhibition; purified STK33, MBP phosphorylation, ADP-Glo luminescence; 0.073% of 320,000 active; AID 2661; inhibition, % at 10 µM; Q9BYT3;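 active means inhibition at or above 25%, using the most active replicate where run in duplicate; inactive means inhibition below 25%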
# Hits are given with their value; - = inactive; . = not tested or not shown; [ ] = remark or other dose.
SMILES,GSK3beta inhib,GSK3 alpha inh,HIV Env fusion,CDK5 p35 inh,INS-1E GSIS act,STK33 inh
COC(=O)c1ccc(CSc2nnc(-c3ccncc3)o2)cc1,-,-,-,-,-,-
Cc1sc(NC(=O)c2sc3nc4c(C)cccc4cc3c2N)c(C#N)c1C,-,.,-,-,.,-
CC(C)(C)C(=O)c1sc(Nc2ccccc2)nc1N,-64,82,.,-,-,-
CC(C)NC(=O)Nc1ccc2c(c1)C(=O)N([C@H](C)CO)C[C@@H](C)[C@H](CN(C)C(=O)Nc1ccc(C(F)(F)F)cc1)OCCCC[C@@H](C)O2,.,.,-,.,-,.
CO[C@@H]1CN(C)C(=O)c2ccc(NC(=O)c3cccnc3)cc2OC[C@@H](C)N(CC2CC2)C[C@H]1C,.,.,-,.,-,.
COc1ccc2c3c(n(C)c2c1)[C@H](CO)N(C(=O)C1CCOCC1)CC31CCN(Cc2cccc(F)c2)CC1,.,.,55[16.7 µM],.,-,.
COc1cc(C(=O)C(=O)c2cc(OC)c(O)c(OC)c2)cc(OC)c1O,-,-,-,-,-,-
CCCCNC(=O)N(O)C1N(/N=C/c2cccs2)C(=S)SC1(C)C (configuration not stated),-,-,66.9,-,-,-
C[C@H]1CN([C@@H](C)CO)C(=O)Cc2cc(NC(=O)C3CCCCC3)ccc2O[C@@H]1CN(C)Cc1ccc(C(F)(F)F)cc1,.,.,-,.,-,.
CS(=O)(=O)NNC(=O)C1Cc2c(ccc3ccccc23)O1 (configuration not stated),-,-,-,-,-,-
Cc1ccc(C(=O)Oc2ccc(-c3nccc(-c4ccccn4)n3)cc2)cc1,-,-,.,-,56.4,-
Cc1cc(C)c2nc(N(CCCN(C)C)C(=O)c3ccc4c(c3)CCCC4)sc2c1,-,-,-,.,40,-
COC(=O)c1sc(NC(=O)c2cccc([N+](=O)[O-])c2)c(C(N)=O)c1C,-,-,-,-,78,-
CCCCCCn1c2c(c(=N)c3c1CCC3)CCC2,-,-,81,-,-,-
CCOC(=O)C1=CCN(S(=O)(=O)c2ccc(F)cc2)C1c1cccc(Cl)c1 (configuration not stated),.,.,-,.,-,.
COc1ccc(S(=O)(=O)N(C)C[C@@H]2Oc3ccc(NC(=O)C4CCCCC4)cc3CC(=O)N([C@@H](C)CO)C[C@@H]2C)cc1,.,.,65.7[16.7 µM],.,-,.
O=C(c1cnccn1)N1CC[C@@H]2[C@H]1c1cc(C#Cc3cccnc3)ccc1N[C@@H]2CO,.,.,.,.,-,.
Cn1c(CS(=O)Cc2c(Cl)cccc2Cl)nnc1SCc1ccc(Cl)cc1 (configuration not stated),-,.,62.0,-,-,-
O=C(NC(c1ccc(F)cc1)c1ccc2ccccc2n1)C1CCN(CCOc2ccc(Cl)cc2)CC1 (configuration not stated),.,.,77,.,-,.
COC(=O)c1ccc(C2SCC(=O)N2Cc2ccccc2)cc1 (configuration not stated),-,-,.,-,.,-
CCOC(=O)[C@H]1[C@H]2COc3ccccc3[C@@H]2N2C(=O)c3cc(C)ccc3NC(=O)[C@@]12C,.,-,-,-,-,-
O=C(c1ccccc1NS(=O)(=O)c1ccc([N+](=O)[O-])cc1[N+](=O)[O-])N1O[C@@H]2C=C[C@H]1C2,.,.,-,-,49,.
CCCCCCCCN1C(=O)[C@H](CC(=O)NCCC(C)C)C[C@@]2(C(=O)OCC)CCCC=C12,.,.,61,.,-,.
COc1cccc(OCCCN2CCN(S(=O)(=O)c3ccc(NC(C)=O)cc3)CC2)c1,-,-,63,-,.,-
CCCCCCCCCC[n+]1cccc2c3ccccc3ccc21,-,.,59,-,97,.
SMILES,GSK3beta inhib,GSK3 alpha inh,HIV Env fusion,CDK5 p35 inh,INS-1E GSIS act,STK33 inh
Cc1noc(C)c1S(=O)(=O)N(C)C[C@H]1Oc2ccc(NC(=O)NC3CCCCC3)cc2CC(=O)N([C@H](C)CO)C[C@@H]1C,.,.,-,.,-,.
C[C@H](CO)N1C[C@H](C)[C@@H](CN(C)C)OCCCC[C@H](C)Oc2ccc(NC(=O)NC3CCCCC3)cc2C1=O,.,.,-,.,-,.
N#C/C(=C\c1ccc(OCc2ccc(C(=O)O)cc2)cc1)C(=O)N1CCOCC1,-,-,64.6,-,-,-
CCCn1c(SCC(=O)N2CCCC2=O)nc2ccccc2c1=O,.,.,-,-,46,.
CO[C@@H]1CN(C)C(=O)c2cc(NC(=O)NC(C)C)ccc2OC[C@@H](C)N(Cc2cncnc2)C[C@H]1C,.,.,-,.,-,.
C[C@@H]1CN([C@H](C)CO)C(=O)c2cc(C3=CCCCC3)cnc2O[C@H]1CN(C)Cc1ccccn1,.,.,-,.,-,.
CN(CCO)c1cc(Sc2nc3ccccc3s2)c2nonc2c1[N+](=O)[O-],-,-,.,-,164,-
